Results on seven compounds are retold here after ChEMBL document CHEMBL4265993, “Antibacterial Cyclic Lipopeptide Enamidonins with an Enamide-Linked Acyl Chain from a Streptomyces Species” (2018).

In brackets after ≈: the same amount, converted by molar mass. Activity calls are given as the source filed them.

What all share (type): functional
The test system of test [1] is Bacillus subtilis. Put plainly: Antibacterial activity against Bacillus subtilis assessed as diameter of inhibition zone after 24 hrs by disk diffusion method. The method in brief: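 Disk diffusion. B. subtilis colonies cultured 24 h at 28 °C were suspended in sterile distilled water and inoculated onto nutrient agar. A 6 mm i.d. paper disk holding sample was placed on the plate, which was incubated 24 h at 28 °C. Read-out was the inhibition zone.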
For orientation: A growth-free zone around the sample is the usual read-out of agar diffusion tests.

A further test relates to Enterococcus faecalis. Put plainly: Antibacterial activity against Enterococcus faecalis KCTC 5191 after 24 hrs by two-fold serial dilution method. The following applies: KCTC 5191, 24 h. The method in brief: (§1)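 Broth microdilution MIC. Bacteria grown to mid-log phase in appropriate media and seeded in 96-well microtiter plates at 10^5 cells/mL. Treated with serial 2-fold dilutions of compounds prepared in DMSO, with ciprofloxacin as the reference drug. MIC determined in triplicate.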

The subject of the next test is Acinetobacter baumannii. Nature of the test: Antibacterial activity against Acinetobacter baumannii KCTC 2508 after 24 hrs by two-fold serial dilution method. The following applies: KCTC 2508, 24 h. The method, boiled down: as §1
Test [2] has as its system Bacillus subtilis. Nature of the test: Antibacterial activity against Bacillus subtilis KCTC 1021 after 24 hrs by two-fold serial dilution method. The following applies: KCTC 1021, 24 h. The method, boiled down: as §1
In another test the test system is Escherichia coli. Put plainly: Antibacterial activity against Escherichia coli CCARM 1356 after 24 hrs by two-fold serial dilution method. Particulars: CCARM 1356, 24 h. The method, boiled down: as §1
Test [3] relates to Staphylococcus aureus. Put plainly: Antibacterial activity against quinolone-resistant Staphylococcus aureus CCARM 3505 after 24 hrs by two-fold serial dilution method. Particulars: CCARM 3505, 24 h. The method in brief: (§2)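 MIC by broth microdilution. Bacteria were grown to mid-log phase in appropriate growth media and seeded into 96-well plates at 10^5 cells/mL. Compounds, with ciprofloxacin as reference, were prepared in DMSO and tested as serial 2-fold dilutions. MICs were determined in triplicate.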

The subject of test [4] is Staphylococcus aureus. Nature of the test: Antibacterial activity against methicillin-resistant Staphylococcus aureus CCARM 3167 after 24 hrs by two-fold serial dilution method. The following applies: CCARM 3167, 24 h. The method in brief:
as §2

A further test deals with Pseudomonas aeruginosa. Nature of the test: Antibacterial activity against Pseudomonas aeruginosa KCTC 2004 after 24 hrs by two-fold serial dilution method. Particulars: KCTC 2004, 24 h. The method in brief:
as §1

In test [5] the test system is Staphylococcus aureus. Nature of the test: Antibacterial activity against Staphylococcus aureus RN4220 after 24 hrs by two-fold serial dilution method. The following applies: RN4220, 24 h. The method in brief:
as §1

Test [6] concerns Staphylococcus aureus. Nature of the test: Antibacterial activity against quinolone-resistant Staphylococcus aureus CCARM 3519 after 24 hrs by two-fold serial dilution method. Particulars: CCARM 3519, 24 h. The method in brief:
as §2

In another test the test system is Streptococcus pneumoniae. Nature of the test: Antibacterial activity against Streptococcus pneumoniae KCTC 5412 after 24 hrs by two-fold serial dilution method. The following applies: KCTC 5412, 24 h. The method, boiled down: as §1
The subject of test [7] is Staphylococcus aureus. Nature of the test: Antibacterial activity against methicillin-resistant Staphylococcus aureus CCARM 3506 after 24 hrs by two-fold serial dilution method. The following applies: CCARM 3506, 24 h. The method, boiled down:
as §2

Turning to `C[C@@H](O)CC/C=C/CCC/C=C/C=C/C(=O)N/C=C/C(=O)NC[C@H]1NC(=O)[C@H](Cc2ccccc2)NC(=O)CNC(=O)[C@@H](N)CNC1=O`, in the test with Bacillus subtilis [1], the result was inactive.
In the case of `O=C(O)c1cn(C2CC2)c2cc(N3CCNCC3)c(F)cc2c1=O` [CIPROFLOXACIN], the minimum inhibitory concentration (MIC) (commonly the smallest concentration in the dilution series that meets the test's criterion for growth inhibition) in the test with Enterococcus faecalis came to 1 µg/mL (≈ 3.02 µM); in the test on Acinetobacter baumannii it was 0.25 µg/mL (≈ 0.754 µM); with Bacillus subtilis [2], 0.0312 µg/mL (≈ 0.0943 µM); in the test on Escherichia coli, 64 µg/mL (≈ 193 µM); against Staphylococcus aureus [3], 32 µg/mL (≈ 96.6 µM); with Staphylococcus aureus [4], 4 µg/mL (≈ 12.1 µM).
Turning to `C[C@@H](O)CC/C=C/CCC/C=C/C=C/C(=O)N/C=C/C(=O)NC[C@H]1NC(=O)[C@H](Cc2ccccc2)NC(=O)CN2C(=O)[C@H](CNC1=O)NC2(C)C`, the MIC in the test on Enterococcus faecalis was above 128 µg/mL; in the test with Acinetobacter baumannii, above 128 µg/mL; in the test with Bacillus subtilis [2], 4 µg/mL (≈ 5.67 µM); in the test on Pseudomonas aeruginosa it was above 128 µg/mL; in the test with Escherichia coli, above 128 µg/mL; in the test with Staphylococcus aureus [5] it was above 128 µg/mL. Besides, the MIC against Staphylococcus aureus [3], with Staphylococcus aureus [6], against Streptococcus pneumoniae, in the test with Staphylococcus aureus [7] and in the test with Staphylococcus aureus [4] was above 128 µg/mL in each case. The “diameter of the inhibition zone (DIZ)” value in the test on Bacillus subtilis [1] was 15 mm.
Take `CC(C)C[C@@H]1NC(=O)CN2C(=O)[C@H](CNC(=O)[C@@H](CNC(=O)/C=C/NC(=O)/C=C/C=C/CCC/C=C/CC[C@@H](C)O)NC1=O)NC2(C)C`: the minimal inhibitory concentration (MIC) in the test on Enterococcus faecalis was 8 µg/mL (≈ 11.9 µM); against Acinetobacter baumannii it was above 128 µg/mL; against Bacillus subtilis [2], 16 µg/mL (≈ 23.8 µM); against Pseudomonas aeruginosa, above 128 µg/mL; with Escherichia coli, above 128 µg/mL; against Staphylococcus aureus [5], above 128 µg/mL. For the same compound, the MIC in the test with Staphylococcus aureus [3] is 16 µg/mL (≈ 23.8 µM); with Staphylococcus aureus [6] it was 16 µg/mL (≈ 23.8 µM); in the test with Streptococcus pneumoniae, above 128 µg/mL; in the test with Staphylococcus aureus [7], 8 µg/mL (≈ 11.9 µM); with Staphylococcus aureus [4], 32 µg/mL (≈ 47.6 µM). In addition, in the test with Bacillus subtilis [1], the “diameter of the inhibition zone (DIZ)” value is 13.5 mm.
Regarding `CC[C@H](C)[C@@H]1NC(=O)[C@H]([C@@H](C)O)NC(=O)[C@@H](N)CNC(=O)[C@@H](CNC(=O)/C=C/NC(=O)/C=C/C=C/CCC/C=C/CC[C@@H](C)O)NC1=O`, in the test with Bacillus subtilis [1], the outcome was inactive.
Turning to `CC[C@H](C)[C@@H]1NC(=O)[C@H]([C@@H](C)O)N2C(=O)[C@H](CNC(=O)[C@@H](CNC(=O)/C=C/NC(=O)/C=C/C=C/CCC/C=C/CC[C@@H](C)O)NC1=O)NC2(C)C`, the MIC against Enterococcus faecalis is 64 µg/mL (≈ 89.4 µM); with Acinetobacter baumannii, above 128 µg/mL; against Bacillus subtilis [2], 16 µg/mL (≈ 22.3 µM); in the test with Pseudomonas aeruginosa it was above 128 µg/mL; against Escherichia coli it was above 128 µg/mL; against Staphylococcus aureus [5], 32 µg/mL (≈ 44.7 µM). Besides, the MIC in the test with Staphylococcus aureus [3] was 32 µg/mL (≈ 44.7 µM); with Staphylococcus aureus [6], 32 µg/mL (≈ 44.7 µM); against Streptococcus pneumoniae, above 128 µg/mL; with Staphylococcus aureus [7], 16 µg/mL (≈ 22.3 µM); against Staphylococcus aureus [4] it was 64 µg/mL (≈ 89.4 µM). Also, in the test on Bacillus subtilis [1], the “diameter of the inhibition zone (DIZ)” value stood at 13.5 mm.
In the case of `CC(C)C[C@@H]1NC(=O)CNC(=O)[C@@H](N)CNC(=O)[C@@H](CNC(=O)/C=C/NC(=O)/C=C/C=C/CCC/C=C/CC[C@@H](C)O)NC1=O`, the result in the test on Bacillus subtilis [1] was inactive.
